Measurements: PubChem BioAssay
Inconclusive results are not listed.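 Rule for the calls, unless noted: active = growth inhibition above 25% in both replicates, a cutoff set 3 SD above the mean; inconclusive = above 25% in only one replicate; inactive = the rest.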

Tests used:
[1] = S. cerevisiae growth inhibition in permissive medium (OD615), pilot counter-assay for S. cerevisiae lifespan shortening project, permissive growth control (AID 705); conditions: OD615, 24 h, at 10 µM, stronger effect = higher value
How it was run: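 System: Engineered DeaD yeast | Buffer or medium: SC raffinose/galactose permissive medium | Incubation: Cells pre-grown 4 h, then 24 h compound exposure, 30 °C humidified | Measured by: Absorbance (optical density) at 615 nm | Read-out: Reduction in yeast growth (OD615)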

[2] = S. cerevisiae growth inhibition in restrictive medium, OD615, pilot screen, restrictive growth control, yeast lifespan reduction project (AID 706;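 active = growth inhibition above a set limit, 3 SD over mean compound inhibition, in both replicates, cut at about 43% in these data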;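 note: modified DeaD lifespan yeast strain shifted to restrictive glucose medium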); conditions: OD615, 48 h, at 10 µM, stronger effect = higher value
How it was run: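 Material: modified S. cerevisiae; Medium: glucose-based CSMM-D restrictive medium; Compound dosing: one concentration, 10 µM final, 0.25% DMSO; Incubation: 48 h compound exposure at 30 °C; Measured by: OD615.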

[3] = doxorubicin toxicity protection in MRP-1 cells – H69AR cells, CellTiter-Glo, duplicate, MRP-1 activator project, pilot screen (AID 807;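 active = viability increase at or above a cutoff of the median across tested compounds plus 3 SD, cut at about 8.5% in these data, passing the limit was not always enough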;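 note: compound pretreatment 18-22 h then 72 h combined with doxorubicin; 0% = doxorubicin alone and 100% = vehicle without doxorubicin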); conditions: H69AR viability with doxorubicin, CellTiter-Glo luminescence; at 10 µM; stronger effect = higher value
[4] = viability of HCT116 without oncogenic beta-catenin – human colon tumor cells, pilot screen (AID 823;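 active = cell viability at or below a set limit in both duplicate runs, the limit being the all-compound median minus 4 SD, cut at about 23% in these data, passing the limit was not always enough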;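 note: 0% = wells killed by 20 µM Hyamine and 100% = untreated DMSO cell wells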); conditions: HCT116 beta-catenin knockout viability, CellTiter-Glo, 60 h; at 10 µM; stronger effect = lower value
[5] = viability of PTEN-null HCT116 cells – cell-based, HCT116 clonal line, CellTiter-Glo, pilot screen (AID 824;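 active = viability at or below 27.92% in each of two runs, the all-compound median minus 4 SD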;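 note: 0% = 20 µM Hyamine control and 100% = vehicle cell control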); conditions: HCT116 PTEN-deleted viability, 60 h, at 10 µM, stronger effect = lower value
[6] = RAM pathway blockade in budding yeast – dse1pr::URA3 reporter, 5-FOA selection, pilot screen (AID 869;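 active = inhibition over a set limit, the all-compound mean plus 3 SD, in both replicate runs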;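 note: 0% = DMSO wells with no growth and 100% = 10 µM 1-NA-PP1 with full growth; RAM network block rescues cells from 5-FOA so hits raise OD615 growth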); conditions: S. cerevisiae dse1pr::URA3 5-FOA growth, OD615, 2 d; at 10 µM; stronger effect = higher value; strain carries analog-sensitive mutant Cbk1 kinase
[7] = RAM signaling pathway blockade in yeast – S. cerevisiae, Pdr1DBD-CYC8 efflux-inhibited sensitized strain, primary screen (AID 1298;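 active = RAM network inhibition above 8.4% in each of two replicates, 3 SD over the compound average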;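 note: 0% = DMSO untreated cells without growth and 100% = 10 µM 1-NA-PP1 full growth; higher means more yeast growth rescued from 5-FOA killing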); conditions: S. cerevisiae cbk1-as DSE1-URA3 strain, 5-FOA growth OD615, 2 d; at 50 µM; stronger effect = higher value

O=C(Nc1ccc(N2CCCC2)c(Cl)c1)c1ccco1
inactive: growth inhibition [1] -2.11% | growth inhibition [2] 8.76% | viability increase [3] 0.68% | viability [4] 91.5% | viability [5] 89.1% | inhibition [6] 1.51% | RAM network inhibition [7] 0.62%

CCOC(=O)C1=C(C)NC(=O)NC1c1c(O)ccc2ccccc12 (configuration not stated)
inactive: growth inhibition [1] -11.6% | growth inhibition [2] -12.7% | viability increase [3] -3.39% | viability [4] 97.6% | viability [5] 95.4% | inhibition [6] 0.77% | RAM network inhibition [7] 2.29%

Cc1cc(C(=O)Nc2nnc(C3CCCCC3)s2)cs1
inactive: growth inhibition [1] -9.12% | growth inhibition [2] 1.04% | viability increase [3] 1.38% | viability [4] 94.7% | viability [5] 101% | inhibition [6] 4.87% | RAM network inhibition [7] 9.03%

COc1cccc(NC=C2C(=O)OC(C)(C)OC2=O)c1
inactive: growth inhibition [1] -11% | growth inhibition [2] -2.86% | viability increase [3] -1.97% | viability [4] 98.7% | viability [5] 106% | inhibition [6] 0.94% | RAM network inhibition [7] 2.55%

COc1ccc(-c2nnnn2C)cc1S(=O)(=O)NCCc1ccccc1
inactive: growth inhibition [1] -8.48% | growth inhibition [2] 2.52% | viability increase [3] 0.12% | viability [4] 97.5% | viability [5] 104% | inhibition [6] 1% | RAM network inhibition [7] 3.03%

COc1ccc2c(c1)CC(C1(O)C(=O)N(C)c3ccccc31)C2=O (configuration not stated)
inactive: growth inhibition [1] 2.02% | growth inhibition [2] -8.81% | viability increase [3] -3.79% | viability [4] 94% | viability [5] 93.3% | inhibition [6] 0.845% | RAM network inhibition [7] 2.96%

CCOC(=O)c1c(NC(=O)c2cc(C3CC3)on2)sc2c1CCCC2
inactive: growth inhibition [1] -9.14% | growth inhibition [2] 0.505% | viability increase [3] -1.3% | viability [4] 102% | viability [5] 97.5% | inhibition [6] 1.49% | RAM network inhibition [7] 8.09%

Cc1ccc2oc(=O)c3cc(C(=O)N4CCN(C(=O)c5ccco5)CC4)sc3c2c1
inactive: growth inhibition [1] -9.32% | growth inhibition [2] -1.79% | viability increase [3] -2.75% | viability [4] 102% | viability [5] 99.5% | inhibition [6] 2.8% | RAM network inhibition [7] 3.77%

COc1cc2c(cc1OC)C(c1ccco1)CC(=O)N2 (configuration not stated)
inactive: growth inhibition [1] -6.61% | growth inhibition [2] -1.62% | viability increase [3] -2.43% | viability [4] 101% | viability [5] 101% | inhibition [6] 1.06% | RAM network inhibition [7] 3.34%

COc1cccc(C2NC(=O)NC(C)=C2C(=O)Nc2ccc(C)cc2)c1OC (configuration not stated)
inactive: growth inhibition [1] -1.23% | growth inhibition [2] -4.83% | viability increase [3] 0.13% | viability [4] 98.5% | viability [5] 99.7% | inhibition [6] 0.455% | RAM network inhibition [7] 6.12%

O=C(c1nnc(Cc2ccc(Cl)cc2)o1)N1CCOCC1
inactive: growth inhibition [1] -7.58% | growth inhibition [2] 1.76% | viability increase [3] -0.86% | viability [4] 105% | viability [5] 107% | inhibition [6] 1.23% | RAM network inhibition [7] 0.99%

N#Cc1c(SCC(N)=O)nc2c(c1-c1ccc(O)cc1)CCCC2
inactive: growth inhibition [1] -15.2% | growth inhibition [2] -15.6% | viability increase [3] -1.33% | viability [4] 94.5% | viability [5] 93.6% | inhibition [6] 3.51% | RAM network inhibition [7] 4.51%

Cn1cc(SCC(=O)N2CCN(c3ccccc3)CC2)c2ccccc21
inactive: growth inhibition [1] -0.395% | growth inhibition [2] 11.5% | viability increase [3] -4.68% | viability [4] 91.3% | viability [5] 88.4% | inhibition [6] 1.52% | RAM network inhibition [7] 7.36%

CCN1CCN(CC(=O)NC2CCCCC2)C(=O)C1=O
inactive: growth inhibition [1] -14.6% | growth inhibition [2] -12.4% | viability increase [3] -0.83% | viability [4] 96.1% | viability [5] 96.3% | inhibition [6] 0.89% | RAM network inhibition [7] 2.42%

O=C(/C=C\Nc1ccccn1)c1ccc(Cl)cc1
inactive: growth inhibition [1] -7.61% | growth inhibition [2] -36.4% | viability increase [3] 0.28% | viability [4] 83.5% | viability [5] 81.7% | inhibition [6] 2.68% | RAM network inhibition [7] 8.82%

COC(=O)CC1=C(C)C(=O)CC2C(C)(C)CCCC12C (configuration not stated)
inactive: growth inhibition [1] 4.86% | growth inhibition [2] -8.22% | viability increase [3] 1.01% | viability [4] 85.6% | viability [5] 94% | inhibition [6] 1.27% | RAM network inhibition [7] 4.48%

CCN(CC)S(=O)(=O)c1ccc(C(=O)Nc2ccc(OCC(=O)N3CCOCC3)cc2)cc1
inactive: growth inhibition [1] -6% | growth inhibition [2] -11% | viability increase [3] 0.35% | viability [4] 86.6% | viability [5] 95.4% | inhibition [6] 0.185% | RAM network inhibition [7] 4.45%

CCN(CC)S(=O)(=O)c1ccc(Cl)c(C(=O)NC)c1
inactive: growth inhibition [1] -15.4% | growth inhibition [2] -16.3% | viability increase [3] -0.22% | viability [4] 105% | viability [5] 96.4% | inhibition [6] 0.985% | RAM network inhibition [7] 3.63%

COC(=O)c1cn(NC(=O)CC2CCCCC2)c(=O)c2ccccc12
inactive: growth inhibition [1] 7.57% | growth inhibition [2] 1.75% | viability increase [3] 0.01% | viability [4] 94% | viability [5] 91.7% | inhibition [6] 0.24% | RAM network inhibition [7] 2.22%

CCCNC(=O)CS(=O)Cc1nc(-c2ccccc2C)oc1C (configuration not stated)
inactive: growth inhibition [1] -14.3% | growth inhibition [2] -5.72% | viability increase [3] 0.85% | viability [4] 94.2% | viability [5] 96.9% | inhibition [6] -0.325% | RAM network inhibition [7] 6.48%

COc1ccccc1NC(=O)CSc1nc2ncccc2[nH]1
inactive: growth inhibition [1] -4.5% | growth inhibition [2] 17.8% | viability increase [3] -1.01% | viability [4] 101% | viability [5] 98.2% | inhibition [6] 0.975% | RAM network inhibition [7] 3.83%

O=C(Nc1ccc2c(c1)OCO2)C1CCCN1C(=O)OCc1ccccc1 (configuration not stated)
inactive: growth inhibition [1] -17.8% | growth inhibition [2] -4.2% | viability increase [3] -1.45% | viability [4] 94.4% | viability [5] 93.6% | inhibition [6] 1.32% | RAM network inhibition [7] 4.12%

O=S(=O)(c1ccc(-c2cn3ccccc3n2)cc1)N1CCOCC1
inactive: growth inhibition [1] 1.49% | growth inhibition [2] -12.4% | viability increase [3] -3.55% | viability [4] 86.7% | viability [5] 97.3% | inhibition [6] 1.14% | RAM network inhibition [7] 3.9%

N#CCC(=O)Nc1sc2c(c1C(N)=O)CCCC2
inactive: growth inhibition [1] -12.7% | growth inhibition [2] -7.35% | viability increase [3] -1.93% | viability [4] 97.5% | viability [5] 99.9% | inhibition [6] 3.18% | RAM network inhibition [7] 0.67%

CCC1CCCCN1Cc1nc2c(c(=O)n(C)c(=O)n2C)n1Cc1ccccc1 (configuration not stated)
inactive: growth inhibition [1] 6.88% | growth inhibition [2] -0.26% | viability increase [3] 3.7% | viability [4] 75.3% | viability [5] 74.4% | inhibition [6] 2.1% | RAM network inhibition [7] 2.14%

Cc1oc(-c2ccc(Cl)cc2)nc1CN1CCC(C(=O)NCCCN2CCCC2=O)CC1
inactive: growth inhibition [1] -13.4% | growth inhibition [2] -11.7% | viability increase [3] -2.67% | viability [4] 93.1% | viability [5] 89% | inhibition [6] 1.76% | RAM network inhibition [7] 4.34%

Cc1cc2oc3c(c(=O)c2cc1C)C(c1ccc(F)cc1)N(CCCN1CCOCC1)C3=O (configuration not stated)
inactive: growth inhibition [1] 4.43% | growth inhibition [2] -11.3% | viability increase [3] -2.77% | viability [4] 98.5% | viability [5] 96% | inhibition [6] 1.74% | RAM network inhibition [7] 1.83%

COc1cc2[nH]c(=O)n(CCCCCC(=O)NCCCN3CCOCC3)c(=O)c2cc1OC
inactive: growth inhibition [1] -9.12% | growth inhibition [2] -24.8% | viability increase [3] -1.27% | viability [4] 97.8% | viability [5] 89.6% | inhibition [6] 0.585% | RAM network inhibition [7] -0.68%

O=C(O)CCCC(=O)Nc1ccccc1Br
inactive: growth inhibition [1] 9.25% | growth inhibition [2] 10.5% | viability increase [3] -1.61% | viability [4] 104% | viability [5] 94.8% | inhibition [6] 1.11% | RAM network inhibition [7] 2.11%

CC1=C(C#N)C(c2cccnc2)C2=C(CC(C)(C)CC2=O)N1 (configuration not stated)
inactive: growth inhibition [1] 1.49% | growth inhibition [2] -0.735% | viability increase [3] -2.91% | viability [4] 94.2% | viability [5] 99.6% | inhibition [6] 1.09% | RAM network inhibition [7] 3.92%

CCOc1ccc(C2c3c(oc4ccccc4c3=O)C(=O)N2c2ccccn2)cc1OC (configuration not stated)
inactive: growth inhibition [1] -15.4% | growth inhibition [2] -25.5% | viability increase [3] -4.13% | viability [4] 92.3% | viability [5] 96.2% | inhibition [6] 1.44% | RAM network inhibition [7] 1.32%

O=C(Nc1nc(-c2ccc3c(c2)OCO3)cs1)C1COc2ccccc2O1 (configuration not stated)
inactive: growth inhibition [1] 0.51% | growth inhibition [2] 3.12% | viability increase [3] 1.56% | viability [4] 99.8% | viability [5] 88.9% | inhibition [6] 2.81% | RAM network inhibition [7] 4.11%

O=C(O)COc1ccc(Br)cc1/C=N/O
inactive: growth inhibition [1] 5.41% | growth inhibition [2] 3.78% | viability increase [3] -2.11% | viability [4] 92.7% | viability [5] 85.4% | inhibition [6] 0.975% | RAM network inhibition [7] 2.5%

CCCc1nc(N2CCN(C)CC2)c2sc(=S)n(-c3ccccc3)c2n1
inactive: growth inhibition [1] -8.52% | growth inhibition [2] 17.7% | viability increase [3] -2.47% | viability [4] 83.8% | viability [5] 82.6% | inhibition [6] 0.39% | RAM network inhibition [7] 6.13%

CC12CCC(C(=O)NCc3ccco3)(OC1=O)C2(C)C (configuration not stated)
inactive: growth inhibition [1] -9.57% | growth inhibition [2] -9.65% | viability increase [3] -2.96% | viability [4] 98.3% | viability [5] 93.2% | inhibition [6] 1.42% | RAM network inhibition [7] -0.27%

COCN(C#N)c1nc(OC)nc(OC)n1
inactive: growth inhibition [1] 0.79% | growth inhibition [2] 7.01% | viability increase [3] 2.98% | viability [4] 103% | viability [5] 104% | inhibition [6] -0.1% | RAM network inhibition [7] 2.34%
